Published values pooled from the literature.
Target: Serine/threonine-protein kinase tousled-like 2 (TLK2, Homo sapiens, UniProt Q86UE8)

| Structure (SMILES) | test | conditions | remaining binding [%] |
| --- | --- | --- | --- |
| O=C(c1ccc(Nc2ncc(Cl)c(-c3cc4ccccc4s3)n2)cc1)N1CCC(N2CCCC2)CC1 | binding, competition with immobilised ligand | 1 µM | 26 |
| CN(CCCC(F)(F)F)c1nccc(-c2cnn3ncccc23)n1 | binding | 1 µM | 100 |
| CCN1CCN(Cc2ccc(C(=O)Nc3ccc(C)c(Oc4ccc5c(c4)CC(=O)N5)c3)cc2C(F)(F)F)CC1 | binding, competition with immobilised ligand | 1 µM | 94 |
| CCS(=O)(=O)c1cc2cc(C[C@](O)(CC(C)(C)c3ccc(F)cc3C(N)=O)C(F)(F)F)[nH]c2cn1 | cell-free assay, competition with immobilised ligand | 1 µM | 100 |
| COc1ncc2cc3ccccc3nc2c1C#N | cell-free assay, competition with immobilised ligand | 5 µM | 100 |
| O=C(NCCCN1CCOCC1)c1ccc(Nc2ncc(Cl)c(-c3ccc(Cl)s3)n2)cc1 | binding, competition with immobilised ligand | 1 µM | 77 |
| CNC(=O)[C@@H]1CC[C@@H](n2c(-c3ccc4cnccc4c3)nc3ccc(C(=O)NCc4cccc(C(N)=O)c4)cc32)C1 | binding, competition with immobilised ligand | 1 µM | 100 |
| CC1=C(C#N)[C@@H](c2ccc3[nH]nc(C)c3c2)C(C#N)=C(c2ccc(Cl)cc2)N1 | cell-free assay, competition with immobilised ligand | 1 µM | 100 |
| N[C@H]1CCN(c2nccc(-c3cnn4ncccc34)n2)C1 | binding | 1 µM | 100 |
| C[C@@H](c1ccc(-n2cnc3c(N)ncnc32)cc1)N1CCc2nn(C)c(Cc3ccccc3)c2C1=O | binding, competition with immobilised ligand | 0.1 µM | 99 |
| Cc1cnc(Nc2ccc(C(=O)N3CCC(N4CCCC4)CC3)cc2)nc1-c1cc2ccccc2s1 | binding, competition with immobilised ligand | 1 µM | 15 |
| Cc1cnn2ncc(-c3ccnc(N(C)C)n3)c2c1 | binding | 1 µM | 100 |
| O=C(NCc1ncc(C(F)(F)F)cc1Cl)c1ccc2c(c1)C1(CCS(=O)(=O)CC1)[C@@H](C1CC1)N2S(=O)(=O)c1ccc(F)cc1 | cell-free assay, competition with immobilised ligand | 1 µM | 100 |
| CN(c1nccc(-c2cnn3ncccc23)n1)C1CC1 | binding | 1 µM | 100 |
| O=C(Nc1c[nH]nc1C(=O)NC1CCNCC1)c1cc(F)cc(F)c1 | binding, competition with immobilised ligand | 1 µM | 98 |
| NS(=O)(=O)c1cc(NC(=O)C2(c3ccccc3Cl)CC2)ccc1Oc1cccc(Cl)c1 | cell-free assay, competition with immobilised ligand | 1 µM | 100 |
| Nc1ncc2c(n1)-c1c([nH]c3ccc(C#CC4CC4)cc13)CCCC2 | binding, competition with immobilised ligand | 1 µM | 100 |
| Cc1nc(C2CCN(C(=O)c3ccc(OC(F)(F)F)cc3N)CC2)c2ncc(N3CCN(C)CC3)cc2n1 | cell-free assay, competition with immobilised ligand | 1 µM | 100 |
| C[C@H]1CCN(c2nccc(-c3cnn4ncccc34)n2)C1 | binding | 1 µM | 100 |
| CNC(=O)Nc1ccc2c(c1)[C@@]1(CC2)OC(=O)N(CC(=O)N(Cc2ccc(F)cc2)[C@@H](C)C(F)(F)F)C1=O | cell-free assay, competition with immobilised ligand | 1 µM | 100 |
| COc1ccnn2ncc(-c3ccnc(N(C)C)n3)c12 | binding | 1 µM | 100 |
